A selection: hits, their analogues and other compounds. The true share with any hit is near 10%.
PMI act: activators of human phosphomannose isomerase. P34949. purified human PMI, coupled resazurin fluorescence, 20 min; hits give high values; 1 = vehicle control, 0 substrate-free wells. activation factor at 20 µM. 0.005% of 190,000 active. AID 1214;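 active means activation factor of 2 or more at 20 µM, relative to plate controls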
Target sequence (P34949 whole entry, looked up): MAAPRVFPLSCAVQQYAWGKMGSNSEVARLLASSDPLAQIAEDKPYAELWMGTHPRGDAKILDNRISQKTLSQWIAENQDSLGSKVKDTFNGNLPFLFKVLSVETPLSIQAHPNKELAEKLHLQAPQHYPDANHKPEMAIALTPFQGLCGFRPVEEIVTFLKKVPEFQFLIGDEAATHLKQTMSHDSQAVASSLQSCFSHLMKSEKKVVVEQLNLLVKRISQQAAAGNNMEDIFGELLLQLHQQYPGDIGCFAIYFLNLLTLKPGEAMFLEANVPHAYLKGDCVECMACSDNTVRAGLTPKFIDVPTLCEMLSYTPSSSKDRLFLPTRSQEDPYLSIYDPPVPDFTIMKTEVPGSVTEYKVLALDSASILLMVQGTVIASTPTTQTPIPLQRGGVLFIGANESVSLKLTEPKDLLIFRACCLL
Diaph act CS: activates diaphorase or chemically reduces, flagging diaphorase assay artifacts; Diaphorase/resazurin coupled assay, resorufin fluorescence, 16 min; hits give high values; 1 = vehicle wells, 0 = NADH-free wells; activation factor at 20 µM; 0.005% of 190,000 active; AID 1229;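 active means diaphorase activity raised at least twofold by the compound at 20 µM; inactive means activation factor below 2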
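Assay system: bacterial diaphorase enzyme (C. kluyveri) / Input: enzyme 0.07 U/mL final / Medium: 50 mM HEPES pH 7.4 with 4.542 mM MgCl2, 0.005% Tween 20 / Doses: single compound dose of 20 µM, 1% DMSO final / Incubation: 16 min enzyme reaction, ambient temperature / Signal: fluorescence, excitation 544 nm and emission 590 nm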
Lmaj promast: reduces viability of Leishmania major promastigotes. 9% of 200,000 active. resazurin fluorescence viability. AID 1063. inhibition, % at 10 µM; in the data active means inhibition above about 50%;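 further: promastigotes grown with compound for 44 hours at 28 °C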
PMI act satM6P: PMI (human) activation, high substrate; P34949; coupled PMI enzyme assay, resazurin fluorescence, 20 min; hits give high values; 1 = untreated enzyme, 0 = substrate-free blank; activation factor at 20 µM; 0.34% of 190,000 active; AID 1216;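 active means activation factor of 2 or more at 20 µM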
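Test system: human phosphomannose isomerase with PGI, G6PDH, diaphorase coupling enzymes / Doses: 20 µM compound, 1% DMSO / Times: enzyme reaction with compound 20 min at room temperature / Measured by: Diaphorase-driven resazurin-to-resorufin fluorescence, excitation 544, emission 590 nm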
WT yeast gro inh: growth inhibition of WT yeast, mitochondrial fusion screen | inhibition, % at 10 µM | mitochondrial fusion phenotypic screen, WT strain | 2.1% of 190,000 active; in the data active means inhibition above about 58%; tested in S. cerevisiae
Active calls of the source: *.

For Cc1ccc(-n2[nH]c(C)c(/C=N/c3ccccn3)c2=O)cc1 the results were PMI act 0.9, Diaph act CS 0.8, Lmaj promast -7, PMI act satM6P 0.9 and WT yeast gro inh 35.
`CC1CCc2nc3sc4c(c3c(N)c2C1)CCCC4` (stereo not given) gave PMI act 0.9, Diaph act CS 0.9, Lmaj promast 92*, PMI act satM6P 0.9 and WT yeast gro inh 28.
For O=C(Nc1ccccc1N1CCOCC1)c1cc(Br)c(Br)s1 the results were PMI act 1, Diaph act CS 1, Lmaj promast 9, PMI act satM6P 0.9 and WT yeast gro inh 17.
COc1cc(NCCCCCCCN)c2ncccc2c1 was read as PMI act 0.8, Diaph act CS 0.8, Lmaj promast 100*, PMI act satM6P 0.5 and WT yeast gro inh 31.
`COc1ccc(CCN2C(=O)CS/C2=N\NC(=O)c2ccc(C(C)(C)C)cc2)cc1OC` gave PMI act 0.9, Diaph act CS 0.9, Lmaj promast -1, PMI act satM6P 1 and WT yeast gro inh -7.
`O=C(NCc1ccco1)/C(=C/c1ccc(C(F)(F)F)cc1)c1nc2ccccc2[nH]1` gave PMI act 1.6, Diaph act CS 1, Lmaj promast 84*, PMI act satM6P 1.5 and WT yeast gro inh -25.
Screening CC1C2=C(CCCC2=O)N(c2cccc3ccccc23)C2=C1C(=O)CCC2 returned Lmaj promast 55*.
Screening N#CC(C#N)=c1ccc2c(c1)NC1(CCCCC1)N=2 returned PMI act 0.7, Diaph act CS 0.7, Lmaj promast 100*, PMI act satM6P 0.5 and WT yeast gro inh 43.
CCOC(=O)Cn1c(=N)n(Cc2ccccc2)c2ccccc21 was read as PMI act 1, Diaph act CS 0.9, Lmaj promast -2, PMI act satM6P 1 and WT yeast gro inh -25.
Screening CN1C(=O)c2ccccc2Sc2ccc(NC(=O)N3CCCC3)cc21 returned PMI act 1, Diaph act CS 1, Lmaj promast 9, PMI act satM6P 1 and WT yeast gro inh 79*.
`COc1ccccc1N1CCN(C(CNC(=O)c2ccco2)c2cccnc2)CC1` (stereo not given) gave PMI act 1, Diaph act CS 0.9, Lmaj promast 81*, PMI act satM6P 1 and WT yeast gro inh 6.
`Cc1ccc(S(=O)(=O)N(C)C)cc1NC(=S)NC12CC3CC(CC(C3)C1)C2` gave PMI act 0.9, Diaph act CS 0.7, Lmaj promast 78*, PMI act satM6P 0.8 and WT yeast gro inh 22.
`Cc1ccc(C(=O)CCNc2ccccc2)o1` gave PMI act 1, Diaph act CS 0.9, Lmaj promast 94*, PMI act satM6P 1.1 and WT yeast gro inh 5.
For O=C1NC(=S)N/C1=C\c1ccc(N2CCOCC2)cc1 the results were PMI act 0.9, Diaph act CS 1, Lmaj promast 2, PMI act satM6P 0.9 and WT yeast gro inh 13.
For Cc1ccc(CNC(=O)N[C@@H](Cc2ccccc2)C(=O)O)cc1 the results were PMI act 1, Diaph act CS 1, Lmaj promast -4, PMI act satM6P 1.1 and WT yeast gro inh -10.
Clc1ccccc1-c1ccc(CN2CCN(c3ccccc3)CC2)o1 was read as PMI act 0.8, Diaph act CS 0.9, Lmaj promast -6, PMI act satM6P 0.9 and WT yeast gro inh 66*.
CSc1ccc(OC2CCCCC2NS(=O)(=O)c2ccc(Cl)cc2)cc1 (stereo not given) was read as PMI act 0.9, Diaph act CS 0.9, Lmaj promast 96*, PMI act satM6P 0.9 and WT yeast gro inh 74*.
CCN(CC)c1ncnc2scc(C3COc4ccccc4O3)c12 (stereo not given) was read as PMI act 0.9, Diaph act CS 0.9, Lmaj promast 6, PMI act satM6P 1 and WT yeast gro inh 85*.
Screening COc1ccc(C(=O)C2CCCN(Cc3ccc4nonc4c3)C2)cc1F (stereo not given) returned PMI act 0.9, Diaph act CS 0.8, Lmaj promast 91*, PMI act satM6P 1 and WT yeast gro inh 19.
Cc1ccc(NC(=O)c2ccc(NCCCN3CCC(C)CC3)c([N+](=O)[O-])c2)cc1F was read as PMI act 1.2, Diaph act CS 1.1, Lmaj promast 84*, PMI act satM6P 1.2 and WT yeast gro inh 12.
Cc1ccc(S(=O)(=O)Oc2cccc(/C=N/n3cnnc3)c2)cc1 was read as PMI act 1, Diaph act CS 0.9, Lmaj promast 67*, PMI act satM6P 0.9 and WT yeast gro inh 2.
For Cc1cc2oc(=O)cc(CN3CCc4ccccc43)c2cc1Cl the results were PMI act 1.1, Diaph act CS 0.8, Lmaj promast 3, PMI act satM6P 1.1 and WT yeast gro inh 52.
Screening Cc1ccc(C)c(OCC(O)CN2CCCCC2C)c1 (stereo not given) returned PMI act 1, Diaph act CS 0.8, Lmaj promast 91*, PMI act satM6P 0.9 and WT yeast gro inh 5.
For COc1cc(CNCC2CCCO2)ccc1OCC(N)=O (stereo not given) the results were PMI act 1, Diaph act CS 1, Lmaj promast -9, PMI act satM6P 1.1 and WT yeast gro inh 3.
`Cc1sc(-n2c(C)cc(/C=C3\SC(=S)NC3=O)c2C)c(C#N)c1C` gave PMI act 1, Diaph act CS 0.6, Lmaj promast 22, PMI act satM6P 1.1 and WT yeast gro inh 77*.
Screening COc1ccc(CC(=O)NNC(=O)CSc2nnc(Cc3ccc(OC)cc3)n2-c2ccccc2)cc1 returned PMI act 1, Diaph act CS 1, Lmaj promast -4, PMI act satM6P 1 and WT yeast gro inh -1.
`S=C(Nc1ccc(Oc2ccccc2)cc1)NC1CCCC1` gave PMI act 0.9, Diaph act CS 0.8, Lmaj promast 45, PMI act satM6P 0.9 and WT yeast gro inh 62*.
Screening CCCN1C2CCCC1CC(NC(=S)NCCCOCC)C2 (stereo not given) returned PMI act 1, Diaph act CS 0.9, Lmaj promast -4, PMI act satM6P 1 and WT yeast gro inh -14.
`CCOc1ccccc1NC(=O)c1ccccc1NS(C)(=O)=O` gave PMI act 1, Diaph act CS 0.9, Lmaj promast -6, PMI act satM6P 1 and WT yeast gro inh 12.
Screening CC1CCC2(CC1)NC(=O)N(CC(=O)N1CCc3ccccc3C1)C2=O (stereo not given) returned PMI act 1, Diaph act CS 0.9, Lmaj promast -2, PMI act satM6P 1 and WT yeast gro inh -19.
Screening COC(=O)/C=C1\C(=O)N(c2nc3ccc(OC)cc3s2)C(=S)N1c1ccc(F)cc1 returned PMI act 0.9, Diaph act CS 0.9, Lmaj promast 67*, PMI act satM6P 0.9 and WT yeast gro inh 9.

Assay outcomes as filed in PubChem BioAssay.
